Assay results taken from paper PMC7394584 (OncoTargets and therapy, 2020).

Tests used:
[1] = test system: phospho-p70S6K (Thr389); assay: Western blot, phosphorylation of P70S6K1; assay type: cell-based, human; settings: MHCC97-H cells; for phosphorylation of P70S6K1 (Western blot): 1 μmol/L
[2] = test system: phospho-AKT; assay: Western blot, phosphorylation of AKT; assay type: cell-based, human; settings: MHCC97-H cells; for phosphorylation of AKT (Western blot): 1 μmol/L
Procedure, shortened: (§1)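 MHCC97-H cells (5 × 10^6 per 75T flask) pretreated 12 h with solvent, test compound or reference pathway inhibitors, each at 1 μmol/L, then incubated 24 h. RIPA lysates quantified by BCA; 40 μg protein run on 10–12% SDS-PAGE. Blocking in 5% skim milk/TBS-0.1% Tween-20; rabbit primary antibodies (1:1000, 4°C) against phospho-p70S6K Thr389, phospho-AKT Ser473/Thr308, phospho-ERK and total proteins; β-actin loading control.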

[3] = test system: MHCC97-H cells' subcutaneous tumor; assay: Nude mice subcutaneous tumor model; assay type: in vivo; settings: oral; for Tumor Volumes IC50 Values, Solvent control / Tumor Weights IC50 Values, Solvent control / Tumor Volumes IC50 Values, Compound 4 / Tumor Weights IC50 Values, Compound 4: every 2 days, 30 days; for Tumor Volumes IC50 Values, Solvent control / Tumor Weights IC50 Values, Solvent control: agent alone; for Tumor Volumes IC50 Values, Compound 4 / Tumor Weights IC50 Values, Compound 4: agent combined with compound 4 (1 mg/kg)
Procedure, shortened: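 MHCC97-H cells injected subcutaneously into 4–5-week-old nude mice. Dosing started 4–5 days later as oral liquids formulated with PEG and Tween 80, given orally every 2 days (15 doses over 30 days). Test compound at 1 mg/kg; sorafenib at 0.5 or 2 mg/kg. Tumours then excised. Volume = length × width²/2; weight measured on a balance. Inhibitory rates calculated from volume and weight.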

[4] = test system: phospho-ERK; assay: Western blot, phosphorylation of ERK; assay type: cell-based, human; settings: MHCC97-H cells, 1 μmol/L
Procedure, shortened: as §1

[5] = stated in introduction, no reference given; cited from earlier work
[6] = test system: advanced HCC patients; assay: Clinical outcome of sorafenib treatment by mTOR mRNA expression; assay type: in vivo, human; settings: sorafenib-treated advanced HCC patients
[7] = test system: MHCC97-H cells; assay: MTT cell-survival examination; assay type: cell-based; settings: compound 4 at 0.03 μmol/L (30 nmol/L)
Procedure, shortened: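 MHCC97-H seeded at 5 × 10^3 cells/well in DMEM + 10% FBS, 37°C, 5% CO2, 24 h. MTT read at OD 490 nm; inhibition = (control − treated)/control × 100%; IC50 calculated from inhibitory rates.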

For O=c1cc(N2CCOCC2)oc2c(-c3ccccc3)cccc12 [LY294002], the “phosphorylation of P70S6K1 (Western blot)” value [1] was “significantly inhibited” and the “phosphorylation of AKT (Western blot)” value [2] was “significantly inhibited”.
With COc1cc2nccc(Oc3ccc(NC(=O)NC4CC4)c(Cl)c3)c2cc1C(N)=O [Lenvatinib] the “Tumor Volumes IC50 Values, Solvent control” value [3] was 0.70 ± 0.25 mg/kg, the “Tumor Weights IC50 Values, Solvent control” value [3] was 0.78 ± 0.58 mg/kg and the “Tumor Volumes IC50 Values, Compound 4” value [3] was 0.10 ± 0.05 mg/kg. The “Tumor Weights IC50 Values, Compound 4” value [3] was 0.10 ± 0.01 mg/kg.
With CC(C)(C)c1nc(-c2cccc(NS(=O)(=O)c3c(F)cccc3F)c2F)c(-c2ccnc(N)n2)s1 [GSK2118436] the “ERK phosphorylation (Western blot)” value [4] was “significantly inhibited ERK phosphorylation”.
For CO[C@H]1C[C@@H]2CC[C@@H](C)[C@@](O)(O2)C(=O)C(=O)N2CCCC[C@H]2C(=O)O[C@H]([C@H](C)C[C@@H]2CC[C@@H](O)[C@H](OC)C2)CC(=O)[C@H](C)/C=C(\C)[C@@H](O)[C@@H](OC)C(=O)[C@H](C)C[C@H](C)/C=C/C=C/C=C/1C [rapamycin], the logP [5] is given as over 6.
For N#CC1(c2ccc(NC(=O)c3cccnc3NCc3ccncc3)cc2)CCCC1 [Apatinib], the “Tumor Volumes IC50 Values, Solvent control” value [3] was 1.95 ± 0.55 mg/kg, the “Tumor Weights IC50 Values, Solvent control” value [3] was 1.65 ± 0.09 mg/kg and the “Tumor Volumes IC50 Values, Compound 4” value [3] was 0.53 ± 0.20 mg/kg. The “Tumor Weights IC50 Values, Compound 4” value [3] was 0.59 ± 0.07 mg/kg.
For CNC(=O)c1cc(Oc2ccc(NC(=O)Nc3ccc(Cl)c(C(F)(F)F)c3)c(F)c2)ccn1 [Regorafenib], the “Tumor Volumes IC50 Values, Solvent control” value [3] was 0.92 ± 0.48 mg/kg, the “Tumor Weights IC50 Values, Solvent control” value [3] was 1.22 ± 0.72 mg/kg and the “Tumor Volumes IC50 Values, Compound 4” value [3] was 0.43 ± 0.10 mg/kg. The “Tumor Weights IC50 Values, Compound 4” value [3] was 0.55 ± 0.10 mg/kg.
In the case of C[C@@H]1CCN(C(=O)CC#N)C[C@@H]1N(C)c1ncnc2[nH]ccc12 [CP690550], the “ERK phosphorylation (Western blot)” value [4] is reported as “does not affect”, the “phosphorylation of P70S6K1 (Western blot)” value [1] is reported as “does not affect” and the “phosphorylation of AKT (Western blot)” value [2] is reported as “does not affect”.
In the case of CO[C@H]1C[C@@H]2CC[C@@H](C)[C@@](O)(O2)C(=O)C(=O)N2CCCC[C@H]2C(=O)O[C@H]([C@H](C)C[C@@H]2CC[C@@H](OCCO)[C@H](OC)C2)CC(=O)[C@H](C)/C=C(\C)[C@@H](O)[C@@H](OC)C(=O)[C@H](C)C[C@H](C)/C=C/C=C/C=C/1C [everolimus], the logP [5] is listed as over 6.
For CNC(=O)c1cc(Oc2ccc(NC(=O)Nc3ccc(Cl)c(C(F)(F)F)c3)cc2)ccn1 [Sorafenib], the “Tumor Volumes IC50 Values, Solvent control” value [3] was 1.30 ± 0.48 mg/kg, the “Tumor Weights IC50 Values, Solvent control” value [3] was 1.57 ± 0.41 mg/kg and the “Tumor Volumes IC50 Values, Compound 4” value [3] was 0.17 ± 0.03 mg/kg. The “Tumor Weights IC50 Values, Compound 4” value [3] was 0.15 ± 0.04 mg/kg, the “OS (overall survival), median” value ([6]; mTOR mRNA High (n = 40)) was 10.0 M and the “TTP (time to progress), median” value ([6]; mTOR mRNA High (n = 40)) was 8.0 M. For the same compound, the “OS (overall survival), median” value ([6]; mTOR mRNA Low (n = 12)) was 16.0 M and the “TTP (time to progress), median” value ([6]; mTOR mRNA Low (n = 12)) was 12.0 M.
For CC(C)(C)OC(=O)Nc1ccc(-c2nc(N3CCOCC3)c3ncn(CCC4OCCO4)c3n2)cc1 [Compound 4, tert-butyl (4-(9-(2-(1,3-dioxolan-2-yl)ethyl)-6-morpholino-9H-purin-2-yl)phenyl)carbamate], the “MHCC97-H cells' subcutaneous growth” value ([3]; compound 4 alone at 1 mg/kg) was “without significantly affecting”, the “activation of mTOR in vivo” value ([3]; compound 4 at 1 mg/kg) was “significantly inhibited the activation of mTOR” and the “ERK phosphorylation (Western blot)” value [4] was “did not show a significant inhibitory effect”. The “inhibitory activity on mTORC1 (phospho-p70S6K1, Western blot)” value [1] was “definite inhibitory effect”, the “phosphorylation of P70S6K1 (Western blot)” value [1] was “only inhibited the phosphorylation of P70S6K1” and the “inhibition of activation of mTOR kinase (phosphorylation of P70S6K1) in cells” value ([1]; compound 4 at 0.03 μmol/L (30 nmol/L)) was “significantly inhibited the activation of mTOR”. The “inhibitory activity on mTORC2 (phospho-AKT SER473, Western blot)” value [2] was “weaker than that on mTORC1”, the “phosphorylation of AKT (Western blot)” value [2] was “did not affect PI3K or AKT” and the “cytotoxicity on MHCC97-H cells” value [7] was “no obvious cytotoxicity”.
With COc1cc2c(Oc3ccc4[nH]c(C)cc4c3F)ccnc2cc1OCC1(N)CC1 [Anlotinib] the “Tumor Volumes IC50 Values, Solvent control” value [3] was 1.70 ± 0.54 mg/kg, the “Tumor Weights IC50 Values, Solvent control” value [3] was 1.60 ± 0.71 mg/kg and the “Tumor Volumes IC50 Values, Compound 4” value [3] was 0.44 ± 0.23 mg/kg. The “Tumor Weights IC50 Values, Compound 4” value [3] was 0.42 ± 0.07 mg/kg.
